Measured values from ChEMBL document CHEMBL1124128, “Angiotensin-converting enzyme inhibitors. Mercaptan, carboxyalkyl dipeptide, and phosphinic acid inhibitors incorporating 4-substituted prolines” (J Med Chem, 1988).
Where “and” joins values, the source holds several entries; their conditions need not be identical. Equal values may be shown once.

Columns and labels:
Rattus norvegicus [1] = experiment: % Inhibition of angiotensin-I induced pressor response in normotensive rats after intravenous dosing of 0.5 umol/kg; format: functional
In short: (§1)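 Conscious, unrestrained male Sprague–Dawley rats (225–275 g) with indwelling aortic and vena caval catheters, allowed at least 2 weeks of recovery. Aortic pressure recorded directly. Baseline pressor responses to AI (310 ng/kg iv) and AII (100 ng/kg iv) were taken first. Compound was given iv in 0.1 mL water or 5% NaHCO3, and responses were followed for up to 70 min. Maximum % inhibition is the mean of four animals per dose.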

Rattus norvegicus [2] = experiment: % Inhibition of angiotensin-I induced pressor response in normotensive rats after intravenous dosing of 0.015 umol/kg; format: functional
In short: (§2)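 Male Sprague–Dawley rats (225–275 g) fitted with indwelling abdominal aorta and vena cava catheters, recovered at least 2 weeks, then tested conscious and unrestrained. Aortic pressure was recorded directly. Pressor responses to AI (310 ng/kg iv) and AII (100 ng/kg iv) were taken before dosing. Compound was given iv in water or 5% NaHCO3, and responses were followed up to 70 min. Maximum % inhibition is the mean of four animals per dose.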

Rattus norvegicus [3] = experiment: (§3) % Inhibition of angiotensin-I induced pressor response in normotensive rats after intravenous dosing of 0.05 umol/kg; format: functional; in short: as §1
[4] = target: T1, Angiotensin-converting enzyme (Rattus norvegicus) (UniProt P47820); experiment: In vitro inhibition of rat Angiotensin I converting enzyme
T1 sequence (whole entry): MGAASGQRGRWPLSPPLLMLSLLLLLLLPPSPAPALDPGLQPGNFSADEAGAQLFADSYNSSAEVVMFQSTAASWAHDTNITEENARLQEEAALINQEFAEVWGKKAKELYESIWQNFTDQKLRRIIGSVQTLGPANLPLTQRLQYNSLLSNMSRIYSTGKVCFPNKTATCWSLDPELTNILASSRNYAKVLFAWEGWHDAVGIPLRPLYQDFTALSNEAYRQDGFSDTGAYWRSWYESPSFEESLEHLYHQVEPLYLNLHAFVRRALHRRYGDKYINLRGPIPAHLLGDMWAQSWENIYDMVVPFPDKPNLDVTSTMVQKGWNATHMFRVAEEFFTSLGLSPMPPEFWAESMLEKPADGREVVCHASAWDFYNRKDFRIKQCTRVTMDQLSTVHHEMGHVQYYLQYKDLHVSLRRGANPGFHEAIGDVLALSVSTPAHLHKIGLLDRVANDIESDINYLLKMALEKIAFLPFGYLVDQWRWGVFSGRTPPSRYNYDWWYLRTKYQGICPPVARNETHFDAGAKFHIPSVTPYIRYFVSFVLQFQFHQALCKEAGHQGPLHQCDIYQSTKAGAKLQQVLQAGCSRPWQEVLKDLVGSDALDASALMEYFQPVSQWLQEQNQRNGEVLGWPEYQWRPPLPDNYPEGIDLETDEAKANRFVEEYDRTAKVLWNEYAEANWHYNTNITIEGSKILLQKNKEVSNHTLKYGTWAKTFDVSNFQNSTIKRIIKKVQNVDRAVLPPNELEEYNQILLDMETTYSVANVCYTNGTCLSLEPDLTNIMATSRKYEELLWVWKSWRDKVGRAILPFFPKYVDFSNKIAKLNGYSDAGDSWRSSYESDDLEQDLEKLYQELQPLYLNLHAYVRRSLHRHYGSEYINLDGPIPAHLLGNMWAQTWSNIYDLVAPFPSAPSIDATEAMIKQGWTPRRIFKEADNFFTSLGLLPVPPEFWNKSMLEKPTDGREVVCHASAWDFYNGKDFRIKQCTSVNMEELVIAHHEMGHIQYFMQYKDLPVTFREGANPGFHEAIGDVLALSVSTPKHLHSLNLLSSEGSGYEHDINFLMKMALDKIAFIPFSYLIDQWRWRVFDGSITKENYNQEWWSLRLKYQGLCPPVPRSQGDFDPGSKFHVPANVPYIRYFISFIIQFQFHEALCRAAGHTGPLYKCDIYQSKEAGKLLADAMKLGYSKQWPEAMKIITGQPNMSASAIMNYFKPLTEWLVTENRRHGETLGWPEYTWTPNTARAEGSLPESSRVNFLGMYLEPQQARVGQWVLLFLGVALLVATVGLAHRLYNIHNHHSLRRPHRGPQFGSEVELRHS

Rattus norvegicus [5] = experiment: as §3; format: functional; in short: as §2; remark: listed apart in the source
Rattus norvegicus [6] = experiment: % Inhibition of angiotensin-I induced pressor response in normotensive rats after intravenous dosing of 0.15 umol/kg; format: functional; in short: as §1
[7] = target: T2, Angiotensin-converting enzyme (Oryctolagus cuniculus, UniProt P12822); experiment: Inhibitory activity against rabbit lung angiotensin-1 converting enzyme
T2 sequence (P12822 whole entry): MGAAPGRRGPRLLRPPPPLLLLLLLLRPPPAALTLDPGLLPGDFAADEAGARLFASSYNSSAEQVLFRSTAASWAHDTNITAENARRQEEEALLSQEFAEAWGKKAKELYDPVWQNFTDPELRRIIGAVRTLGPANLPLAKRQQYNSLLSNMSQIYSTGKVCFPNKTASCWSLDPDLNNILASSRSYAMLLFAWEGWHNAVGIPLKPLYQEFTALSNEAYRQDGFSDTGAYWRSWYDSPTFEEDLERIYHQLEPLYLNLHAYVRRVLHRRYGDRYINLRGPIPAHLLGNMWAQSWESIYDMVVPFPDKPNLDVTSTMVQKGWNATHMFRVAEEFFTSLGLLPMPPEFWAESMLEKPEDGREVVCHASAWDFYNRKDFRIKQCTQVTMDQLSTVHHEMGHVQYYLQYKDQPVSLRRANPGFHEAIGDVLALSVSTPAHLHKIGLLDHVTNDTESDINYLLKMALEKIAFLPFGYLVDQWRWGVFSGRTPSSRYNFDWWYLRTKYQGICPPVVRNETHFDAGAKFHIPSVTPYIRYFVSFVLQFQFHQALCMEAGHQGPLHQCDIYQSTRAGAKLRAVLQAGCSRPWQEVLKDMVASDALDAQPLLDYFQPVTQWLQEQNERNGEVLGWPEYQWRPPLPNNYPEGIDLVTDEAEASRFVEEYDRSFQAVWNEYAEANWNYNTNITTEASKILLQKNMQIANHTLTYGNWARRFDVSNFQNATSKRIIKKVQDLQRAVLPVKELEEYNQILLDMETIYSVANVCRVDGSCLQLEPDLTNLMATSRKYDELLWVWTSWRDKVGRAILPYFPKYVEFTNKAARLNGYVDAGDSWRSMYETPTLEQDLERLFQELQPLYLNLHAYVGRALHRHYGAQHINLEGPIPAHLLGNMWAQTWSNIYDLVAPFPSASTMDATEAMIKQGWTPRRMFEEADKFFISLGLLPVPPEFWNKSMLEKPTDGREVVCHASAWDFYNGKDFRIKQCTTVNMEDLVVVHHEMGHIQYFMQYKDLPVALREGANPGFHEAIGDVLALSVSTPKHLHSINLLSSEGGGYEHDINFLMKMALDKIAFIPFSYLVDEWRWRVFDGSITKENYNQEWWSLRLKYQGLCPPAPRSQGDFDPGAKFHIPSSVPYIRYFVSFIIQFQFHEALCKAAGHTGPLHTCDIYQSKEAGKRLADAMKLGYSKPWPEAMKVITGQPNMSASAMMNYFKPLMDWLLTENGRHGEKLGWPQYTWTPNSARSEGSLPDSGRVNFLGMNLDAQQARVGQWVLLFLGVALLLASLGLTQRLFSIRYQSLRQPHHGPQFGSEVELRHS

Rattus norvegicus [8] = experiment: (§4) % Inhibition of angiotensin-I induced pressor response in normotensive rats after peroral dosing of 15 umol/kg; format: functional; conditions: po
In short: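 Catheterized conscious male Sprague–Dawley rats (225–275 g). Baseline pressor responses to AI (310 ng/kg iv) and AII (100 ng/kg iv) were taken. Compound was given orally in 0.75 mL water, 5% NaHCO3 or 1% agar suspension, and AI/AII responses were followed for up to 280 min. Maximum % inhibition is the mean of four animals per dose.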

Rattus norvegicus [9] = experiment: % Inhibition of angiotensin-I induced pressor response in normotensive rats after peroral dosing of 5 umol/kg; format: functional; conditions: po
In short: (§5)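 Conscious, unrestrained catheterized male Sprague–Dawley rats (225–275 g) had direct aortic pressure recording. Baseline pressor responses were taken to AI (310 ng/kg iv) and AII (100 ng/kg iv). Compound was given orally in water, 5% NaHCO3 or 1% agar suspension. AI and AII responses were then tracked up to 280 min. Maximum % inhibition is the mean response of four animals per dose.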

Rattus norvegicus [10] = experiment: as §4; format: functional; conditions: po; in short: as §5; remark: listed apart in the source
Rattus norvegicus [11] = experiment: % Inhibition of angiotensin-I induced pressor response in normotensive rats after intravenous dosing of 5 umol/kg; format: functional; in short: as §1
Rattus norvegicus [12] = experiment: % Inhibition of angiotensin-I induced pressor response in normotensive rats after peroral dosing of 150 umol/kg; format: functional; conditions: po; in short: as §5
Rattus norvegicus [13] = experiment: % Inhibition of angiotensin-I induced pressor response in normotensive rats after peroral dosing of 50 umol/kg; format: functional; conditions: po; in short: as §5
Rattus norvegicus [14] = experiment: % Inhibition of angiotensin-I induced pressor response in normotensive rats after intravenous dosing of 1.5 umol/kg; format: functional; in short: as §1

Structure (SMILES) | inhibition in vivo at 0.5 µmol/kg (Rattus norvegicus [1]) | inhibition in vivo at 0.015 µmol/kg (Rattus norvegicus [2]) | inhibition in vivo at 0.05 µmol/kg (Rattus norvegicus [3]) | T50 [4] | inhibition in vivo at 0.05 µmol/kg (Rattus norvegicus [5]) | inhibition in vivo at 0.15 µmol/kg (Rattus norvegicus [6]) | Ki [7] | inhibition in vivo at 15 µmol/kg (Rattus norvegicus [8]) | inhibition in vivo at 5 µmol/kg (Rattus norvegicus [9]) | inhibition in vivo at 15 µmol/kg (Rattus norvegicus [10]) | inhibition in vivo at 5 µmol/kg (Rattus norvegicus [11]) | inhibition in vivo at 150 µmol/kg (Rattus norvegicus [12]) | inhibition in vivo at 50 µmol/kg (Rattus norvegicus [13]) | inhibition in vivo at 1.5 µmol/kg (Rattus norvegicus [14])
CO[C@@H]1C[C@@H](C(=O)O)N(C(=O)CP(=O)(O)CCCCc2ccccc2)C1 | 73% | 23% | 33% | 100 nM |  |  |  |  |  |  |  |  |  | 
O=C(O)[C@@H]1C[C@@H](C2CCCCC2)CN1C(=O)CP(=O)(O)CCCCc1ccccc1 [FOSINOPRILAT] | 87% |  |  | 11 nM and 4 nM | 21% | 68% | 1.5 nM | 71% | 28% |  |  |  |  | 
O=C(O)[C@@H]1CCCN1C(=O)CP(=O)(O)CCCCc1ccccc1 | 56% |  |  | 180 nM |  |  | 15 nM |  |  | 13% | 92% | 75% | 47% | 86%
